The values that follow come from ChEMBL document CHEMBL1914406, “Inhibitory effect of novel 5-O-acyl juglones on mammalian DNA polymerase activity, cancer cell growth and inflammatory response” (Bioorg Med Chem, 2011).

The source made the active and inactive calls. No cut-off for these calls is given here. Bounds are passed on as bounds.

In the first data set the test system is Nucleic Acid. Kind of data set: Binding affinity to DNA assessed as thermal transition of DNA relative to control. The format is nucleic-acid assay.
Conditions: not given
`CCCCCC(=O)Oc1cccc2c1C(=O)C=CC2=O`: the outcome was inactive.

With `CC(=O)Oc1cccc2c1C(=O)C=CC2=O`, the outcome was inactive.

Another data set deals with HCT-116. Kind of data set: Cytotoxicity against human HCT116 cells by WST-1 assay. The class given is functional, cell-based.
Conditions: not given
A digest of the protocol:
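HCT116 colon carcinoma cells (ATCC) grown in McCoy's 5A with 10% FBS, penicillin and streptomycin, 37 °C, 5% CO2. Plated at 1 × 10⁴ cells/well together with compound, which was diluted from a 10 mM DMSO stock into medium (final 0.5% DMSO). Incubated 24 h. Viability read by WST-1, expressed relative to untreated cells.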
For orientation: Tetrazolium dyes change colour on reduction, which living cells bring about.
As to `CCCCC/C=C\C/C=C\CCCCCCCC(=O)O` [LINOLEIC ACID], the result was inactive.

As to `CC/C=C\C/C=C\C/C=C\C/C=C\C/C=C\CCCC(=O)O` [ICOSAPENT], the outcome was inactive.

The next data set has as its system RAW264.7. The data set can be described thus: Antiinflammatory activity in mouse RAW264.7 cells assessed as inhibition of LPS-induced TNFalpha secretion at 5 uM treated 30 mins before LPS challenge measured after 24 hrs by ELISA. The format is functional, cell-based.
Conditions: not given
In outline: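 RAW264.7 cells in MEM with 4.5 g/L glucose, 10% FCS, 5 mM L-glutamine, at 37 °C in 5% CO2. Seeded at 5 × 10⁴ cells/well and grown 24 h. Compound (final 1 and 5 µM) given 30 min before 100 ng/mL LPS. After 24 h, TNF-α in the medium measured by ELISA, relative to the no-compound value (100%). Mean ± SE, n = 4.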
In general terms: An ELISA detects its analyte on a solid surface through an enzyme-linked reagent.
Take `CCCCC/C=C\C/C=C\CCCCCCCC(=O)O` [LINOLEIC ACID]: the result was inactive.

Turning to `CC/C=C\C/C=C\C/C=C\C/C=C\C/C=C\CCCC(=O)O` [ICOSAPENT], the outcome was inactive.

The test system of a further data set is RAW264.7. Kind of data set: Cytotoxicity against mouse RAW264.7 cells at 5 uM. The format is cell-based. To be noted: raw264.7, 5 µM.
With `CCCCCC(=O)Oc1cccc2c1C(=O)C=CC2=O`, the Activity result is “Non-toxic”.

On to `CC(=O)Oc1cccc2c1C(=O)C=CC2=O`, for which the Activity result was “Non-toxic”.

As to `CCCCC/C=C\C/C=C\CCCCCCCC(=O)O` [LINOLEIC ACID], the Activity result was “Non-toxic”.

Consider `CC/C=C\C/C=C\C/C=C\C/C=C\C/C=C\CCCC(=O)O` [ICOSAPENT], for which the Activity result was “Non-toxic”.

Tested on in the next data set: not listed separately
Kind of data set: Cytotoxicity against mouse RAW264.7 cells. The format is cell-based. To be noted: read-out: LD50 (the source's name).
`CCCCCC(=O)Oc1cccc2c1C(=O)C=CC2=O`: the CC50 was more than 10 µM.

As for `CC(=O)Oc1cccc2c1C(=O)C=CC2=O`, the CC50 was more than 10 µM.

On to `CCCCC/C=C\C/C=C\CCCCCCCC(=O)O` [LINOLEIC ACID], for which the CC50 is more than 10 µM.

In the case of `CC/C=C\C/C=C\C/C=C\C/C=C\C/C=C\CCCC(=O)O` [ICOSAPENT], the CC50 is more than 10 µM.

The test system of another data set is Mus musculus. The data set can be described thus: Antiinflammatory activity in mouse assessed as inhibition of TPA-induced mouse ear edema at 500 ug/ear administered 30 mins before TPA challenge measured after 7 hrs relative to untreated control. The format is functional, organism-based.
Conditions: not given
In outline:
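Compound (500 µg) applied to one mouse ear; 30 min later TPA (0.5 µg) applied to both ears. Edema scored after 7 h and expressed as percentage of edema. Mean ± SE, n = 6.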
In the case of `CCCCCC(=O)Oc1cccc2c1C(=O)C=CC2=O`, the outcome was Active.

On to `CC(=O)Oc1cccc2c1C(=O)C=CC2=O`, for which the result was Active.

Regarding `CCCCC/C=C\C/C=C\CCCCCCCC(=O)O` [LINOLEIC ACID], the result was inactive.

`CC/C=C\C/C=C\C/C=C\C/C=C\C/C=C\CCCC(=O)O` [ICOSAPENT]: the result was inactive.

A further data set addresses T1, DNA polymerase lambda (Homo sapiens) (UniProt Q9UGP5).
T1 sequence (whole entry): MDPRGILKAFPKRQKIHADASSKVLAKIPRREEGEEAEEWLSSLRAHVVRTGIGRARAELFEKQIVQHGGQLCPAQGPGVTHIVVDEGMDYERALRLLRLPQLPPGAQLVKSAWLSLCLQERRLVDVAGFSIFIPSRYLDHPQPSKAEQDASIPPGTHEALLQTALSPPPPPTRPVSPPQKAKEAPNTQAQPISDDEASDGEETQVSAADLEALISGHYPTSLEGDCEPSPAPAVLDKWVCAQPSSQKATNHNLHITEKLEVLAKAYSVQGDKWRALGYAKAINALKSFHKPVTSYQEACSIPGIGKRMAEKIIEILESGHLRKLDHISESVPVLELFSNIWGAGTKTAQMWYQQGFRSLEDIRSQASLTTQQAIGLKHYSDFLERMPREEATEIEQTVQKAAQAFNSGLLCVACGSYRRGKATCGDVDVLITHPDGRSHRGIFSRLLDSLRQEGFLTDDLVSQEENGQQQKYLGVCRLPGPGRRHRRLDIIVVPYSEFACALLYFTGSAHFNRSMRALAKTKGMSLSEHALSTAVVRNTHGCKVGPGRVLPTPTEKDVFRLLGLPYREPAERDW
The data set can be described thus: Inhibition of recombinant His-tagged human DNA polymerase lambda using poly(dA)/oligo(dT)18 (A/T = 2/1) and dTTP as the DNA template-primer and nucleotide substrate at 10 uM after 60 mins.
Conditions: not given
A digest of the protocol: (§1)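 Compound in DMSO, sonicated 30 s. Premixed 0 °C, 10 min with enzyme (0.05 units) in 50 mM Tris-HCl pH 7.5, 1 mM DTT, 50% glycerol, 0.1 mM EDTA, then added to standard reaction mixture. Template-primers: poly(dA)/oligo(dT)18 (2/1) for pols, oligo(dT)18 for TdT, poly(rA)/oligo(dT)18 for HIV-1 RT, with [3H]dTTP. 60 min at 37 °C (Taq 74 °C). Activity relative to no-inhibitor control; mean ± SE of three experiments.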
For the molecule `CCCCCC(=O)Oc1cccc2c1C(=O)C=CC2=O`, the inhibition result is “Active”.

As for `CC(=O)Oc1cccc2c1C(=O)C=CC2=O`, the inhibition result was “Active”.

For the molecule `CCCCC/C=C\C/C=C\CCCCCCCC(=O)O` [LINOLEIC ACID], the inhibition entry is “inactive”.

Consider `CC/C=C\C/C=C\C/C=C\C/C=C\C/C=C\CCCC(=O)O` [ICOSAPENT], for which the inhibition result was “inactive”.

The species entered for another data set is Bos taurus. The data set can be described thus: Inhibition of calf DNA polymerase alpha using poly(dA)/oligo(dT)18 (A/T = 2/1) and dTTP as the DNA template-primer and nucleotide substrate at 10 uM after 60 mins.
Conditions: not given
In outline:
as §1
On to `CCCCCC(=O)Oc1cccc2c1C(=O)C=CC2=O`, for which the inhibition result was “Active”.

`CC(=O)Oc1cccc2c1C(=O)C=CC2=O`: the inhibition entry is “Active”.

On to `CCCCC/C=C\C/C=C\CCCCCCCC(=O)O` [LINOLEIC ACID], for which the inhibition result was “inactive”.

`CC/C=C\C/C=C\C/C=C\C/C=C\C/C=C\CCCC(=O)O` [ICOSAPENT]: the inhibition entry was “inactive”.

For another data set, the species on record is Homo sapiens. Kind of data set: Inhibition of histidine-tagged human DNA polymerase gamma using poly(dA)/oligo(dT)18 (A/T = 2/1) and dTTP as the DNA template-primer and nucleotide substrate at 10 uM after 60 mins.
Conditions: not given
A digest of the protocol:
as §1
Turning to `CCCCCC(=O)Oc1cccc2c1C(=O)C=CC2=O`, the inhibition result is “Active”.

In the case of `CC(=O)Oc1cccc2c1C(=O)C=CC2=O`, the inhibition result was “Active”.

Take `CCCCC/C=C\C/C=C\CCCCCCCC(=O)O` [LINOLEIC ACID]: the inhibition entry is “inactive”.

Turning to `CC/C=C\C/C=C\C/C=C\C/C=C\C/C=C\CCCC(=O)O` [ICOSAPENT], the inhibition entry is “inactive”.

The target of a further data set is T2, DNA polymerase kappa (Homo sapiens) (UniProt Q9UBT6).
T2 sequence (whole entry): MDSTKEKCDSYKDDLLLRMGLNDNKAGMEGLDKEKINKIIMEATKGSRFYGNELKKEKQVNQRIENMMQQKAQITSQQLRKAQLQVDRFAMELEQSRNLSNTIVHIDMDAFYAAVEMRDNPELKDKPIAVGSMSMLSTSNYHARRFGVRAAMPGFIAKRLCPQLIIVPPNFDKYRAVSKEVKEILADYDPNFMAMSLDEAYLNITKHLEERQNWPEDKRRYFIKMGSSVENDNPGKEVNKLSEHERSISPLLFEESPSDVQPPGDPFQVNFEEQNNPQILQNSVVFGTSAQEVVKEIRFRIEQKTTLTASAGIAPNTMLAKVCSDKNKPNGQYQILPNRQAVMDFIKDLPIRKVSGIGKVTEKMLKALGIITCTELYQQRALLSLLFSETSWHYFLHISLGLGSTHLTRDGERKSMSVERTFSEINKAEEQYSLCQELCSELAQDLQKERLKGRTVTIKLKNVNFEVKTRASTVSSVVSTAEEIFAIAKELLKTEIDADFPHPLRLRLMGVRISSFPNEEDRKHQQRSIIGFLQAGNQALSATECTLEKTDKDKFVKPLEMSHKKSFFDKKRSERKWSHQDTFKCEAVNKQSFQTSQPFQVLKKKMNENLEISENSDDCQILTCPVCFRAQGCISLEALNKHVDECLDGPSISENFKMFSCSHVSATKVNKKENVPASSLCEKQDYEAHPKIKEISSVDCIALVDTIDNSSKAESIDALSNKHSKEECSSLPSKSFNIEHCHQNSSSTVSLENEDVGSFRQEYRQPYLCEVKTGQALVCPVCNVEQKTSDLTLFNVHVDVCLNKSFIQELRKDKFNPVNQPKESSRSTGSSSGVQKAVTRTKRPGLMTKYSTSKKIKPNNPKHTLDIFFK
The data set can be described thus: Inhibition of C-terminal His6-tagged human DNA polymerase kappa (amino acids 1 to 560) using poly(dA)/oligo(dT)18 (A/T = 2/1) and dTTP as the DNA template-primer and nucleotide substrate at 10 uM after 60 mins.
Conditions: not given
Regarding `CCCCCC(=O)Oc1cccc2c1C(=O)C=CC2=O`, the inhibition entry was “Active”.

As for `CC(=O)Oc1cccc2c1C(=O)C=CC2=O`, the inhibition result was “Active”.

As for `CCCCC/C=C\C/C=C\CCCCCCCC(=O)O` [LINOLEIC ACID], the inhibition entry is “inactive”.

As to `CC/C=C\C/C=C\C/C=C\C/C=C\C/C=C\CCCC(=O)O` [ICOSAPENT], the inhibition result is “inactive”.

The species named for a further data set is Bos taurus. The data set can be described thus: Inhibition of calf DNA polymerase alpha using bovine deoxyribonuclease 1-treated DNA and dNTP as the DNA template-primer and nucleotide substrate at 10 uM after 60 mins.
Conditions: not given
As for `CCCCCC(=O)Oc1cccc2c1C(=O)C=CC2=O`, the inhibition result was “Active”.

Turning to `CC(=O)Oc1cccc2c1C(=O)C=CC2=O`, the inhibition result is “Active”.

As to `CCCCC/C=C\C/C=C\CCCCCCCC(=O)O` [LINOLEIC ACID], the inhibition entry is “inactive”.

Turning to `CC/C=C\C/C=C\C/C=C\C/C=C\C/C=C\CCCC(=O)O` [ICOSAPENT], the inhibition entry is “inactive”.

The species entered for a further data set is Homo sapiens. Kind of data set: Inhibition of histidine-tagged human DNA polymerase gamma using bovine deoxyribonuclease 1-treated DNA and dNTP as the DNA template-primer and nucleotide substrate at 10 uM after 60 mins.
Conditions: not given
Turning to `CCCCCC(=O)Oc1cccc2c1C(=O)C=CC2=O`, the inhibition entry is “Active”.

In the case of `CC(=O)Oc1cccc2c1C(=O)C=CC2=O`, the inhibition result is “Active”.

On to `CCCCC/C=C\C/C=C\CCCCCCCC(=O)O` [LINOLEIC ACID], for which the inhibition result was “inactive”.

Consider `CC/C=C\C/C=C\C/C=C\C/C=C\C/C=C\CCCC(=O)O` [ICOSAPENT], for which the inhibition entry was “inactive”.

The next data set deals with T2, DNA polymerase kappa (Homo sapiens). Kind of data set: Inhibition of C-terminal His6-tagged human DNA polymerase kappa (amino acids 1 to 560) using bovine deoxyribonuclease 1-treated DNA and dNTP as the DNA template-primer and nucleotide substrate at 10 uM after 60 mins.
Conditions: not given
On to `CCCCCC(=O)Oc1cccc2c1C(=O)C=CC2=O`, for which the inhibition result was “Active”.

For `CC(=O)Oc1cccc2c1C(=O)C=CC2=O`, the inhibition result was “Active”.

Consider `CCCCC/C=C\C/C=C\CCCCCCCC(=O)O` [LINOLEIC ACID], for which the inhibition entry is “inactive”.

Turning to `CC/C=C\C/C=C\C/C=C\C/C=C\C/C=C\CCCC(=O)O` [ICOSAPENT], the inhibition result was “inactive”.

Another data set has as its target T1, DNA polymerase lambda (Homo sapiens). Kind of data set: Inhibition of recombinant His-tagged human DNA polymerase lambda using bovine deoxyribonuclease 1-treated DNA and dNTP as the DNA template-primer and nucleotide substrate at 10 uM after 60 mins.
Conditions: not given
Regarding `CCCCCC(=O)Oc1cccc2c1C(=O)C=CC2=O`, the inhibition result was “Active”.

Regarding `CC(=O)Oc1cccc2c1C(=O)C=CC2=O`, the inhibition result was “Active”.

As to `CCCCC/C=C\C/C=C\CCCCCCCC(=O)O` [LINOLEIC ACID], the inhibition result was “inactive”.

Take `CC/C=C\C/C=C\C/C=C\C/C=C\C/C=C\CCCC(=O)O` [ICOSAPENT]: the inhibition entry was “inactive”.
